Test results as given in ChEMBL document CHEMBL1649115, “Enhanced susceptibility to antifungal oligopeptides in yeast strains overexpressing ABC multidrug efflux pumps” (Antimicrob Agents Chemother, 2008).
Converted amounts (≈) assume the structure as drawn. Non-standard residues stand in square brackets, D forms with d. Residues, ends and D or L forms follow the SMILES beside them. Phe(3-F) = N[C@@H](Cc1cccc(F)c1)C(=O)O

What was measured:
[1] = system: Saccharomyces cerevisiae; test: Antifungal activity against wild type Saccharomyces cerevisiae ATCC 9763 in YNPG-proline medium after 24 hrs by microdilution method; format: functional; conditions: ATCC 9763, 24 h
[2] = system: Saccharomyces cerevisiae; test: Antifungal activity against Saccharomyces cerevisiae AD12345678 in YNPG-proline medium after 24 hrs by microdilution method; format: functional; conditions: AD12345678, 24 h
[3] = system: Saccharomyces cerevisiae; test: Antifungal activity against Saccharomyces cerevisiae ADCDR1 expressing Candida albicans CDR1 efflux pump in YNPG-proline medium after 24 hrs by microdilution method; format: functional; conditions: ADCDR1, 24 h
[4] = system: Saccharomyces cerevisiae; test: Antifungal activity against Saccharomyces cerevisiae ADCDR2 expressing Candida albicans CDR2 efflux pump in YNPG-proline medium after 24 hrs by microdilution method; format: functional; conditions: ADCDR2, 24 h
[5] = system: Saccharomyces cerevisiae; test: Antifungal activity against Saccharomyces cerevisiae ADMDR1 expressing Candida albicans MDR1 efflux pump in YNPG-proline medium after 24 hrs by microdilution method; format: functional; conditions: ADMDR1, 24 h
[6] = system: Candida albicans; test: Antifungal activity against wild type Candida albicans 10261 in RPMI-1640 buffered medium after 24 hrs by microdilution method; format: functional; conditions: Candida albicans, 10261, 24 h; read-out: MIC
Summary of the method: (§1)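 C. albicans cells were grown in 2% glucose, 1% yeast extract, 1% Bacto peptone medium before testing. […] CARE-2 fingerprinting confirmed that each pair is a single strain.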

[7] = system: Candida albicans; test: Antifungal activity against fluconazole sensitive Candida albicans isolate Gu4 in RPMI-1640 buffered medium after 24 hrs by microdilution method; format: functional; conditions: Candida albicans, isolate Gu4, 24 h; read-out: MIC; summary of the method: as §1
[8] = system: Candida albicans; test: Antifungal activity against fluconazole resistant Candida albicans isolate Gu5 overexpressing CDR1 and CDR2 in RPMI-1640 buffered medium after 24 hrs by microdilution method; format: functional; conditions: isolate Gu5, 24 h
Summary of the method: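 C. albicans cells were grown in 2% glucose, 1% yeast extract, 1% Bacto peptone medium before testing. CARE-2 fingerprinting confirmed that each pair is a single strain.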

[9] = system: Candida albicans; test: Antifungal activity against fluconazole sensitive Candida albicans isolate B3 in RPMI-1640 buffered medium after 24 hrs by microdilution method; format: functional; conditions: Candida albicans, isolate B3, 24 h; read-out: MIC; summary of the method: as §1
[10] = system: Candida albicans; test: Antifungal activity against fluconazole resistant Candida albicans isolate B4 overexpressing MDR1 in RPMI-1640 buffered medium after 24 hrs by microdilution method; format: functional; conditions: Candida albicans, isolate B4, 24 h; read-out: MIC; summary of the method: as §1
[11] = system: Saccharomyces cerevisiae; test: Drug uptake in Saccharomyces cerevisiae AD12345678 at 200 uM pretreated for 10 mins measured after 60 mins by fluorescamine staining; format: ADME, organism-based; conditions: in vivo, 1 h
[12] = system: Saccharomyces cerevisiae; test: Drug uptake in Saccharomyces cerevisiae AD12345678 at 200 uM pretreated for 10 mins measured after 60 mins by fluorescamine staining in presence of fluconazole; format: ADME, organism-based; conditions: in vivo, 1 h
[13] = system: Saccharomyces cerevisiae; test: Drug uptake in Saccharomyces cerevisiae ADCDR1 expressing Candida albicans CDR1 efflux pump at 200 uM pretreated for 10 mins measured after 60 mins by fluorescamine staining; format: ADME, organism-based; conditions: in vivo, 1 h
[14] = system: Saccharomyces cerevisiae; test: Drug uptake in Saccharomyces cerevisiae ADCDR1 at 200 uM pretreated for 10 mins measured after 60 mins by fluorescamine staining in presence of fluconazole; format: ADME, organism-based; conditions: in vivo, 1 h
[15] = system: Saccharomyces cerevisiae; test: Drug uptake in Saccharomyces cerevisiae ADCDR2 expressing Candida albicans CDR2 efflux pump at 200 uM pretreated for 10 mins measured after 60 mins by fluorescamine staining; format: ADME, organism-based; conditions: in vivo, 1 h
[16] = system: Saccharomyces cerevisiae; test: Drug uptake in Saccharomyces cerevisiae ADCDR2 at 200 uM pretreated for 10 mins measured after 60 mins by fluorescamine staining in presence of fluconazole; format: ADME, organism-based; conditions: in vivo, 1 h
[17] = system: Saccharomyces cerevisiae; test: Drug uptake in Saccharomyces cerevisiae ADMDR1 expressing Candida albicans MDR1 efflux pump at 200 uM pretreated for 10 mins measured after 60 mins by fluorescamine staining; format: ADME, organism-based; conditions: in vivo, 1 h
[18] = system: Candida albicans; test: Prodrug stability in wild type Candida albicans 10261 assessed as compound cleavage rate measured per mg of protein; format: ADME, organism-based; conditions: in vivo
[19] = system: Candida albicans; test: Prodrug stability in fluconazole sensitive Candida albicans isolate Gu4 assessed as compound cleavage rate measured per mg of protein; format: ADME, organism-based; conditions: in vivo
Summary of the method: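 Oligopeptides were incubated with cell extracts of the yeast cells, and their hydrolytic enzymes cleaved them. The amino acids released were quantified by the Cd-ninhydrin method.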

[20] = system: Candida albicans; test: Prodrug stability in fluconazole sensitive Candida albicans isolate B3 assessed as compound cleavage rate measured per mg of protein; format: ADME, organism-based; conditions: in vivo
[21] = system: Saccharomyces cerevisiae; test: Drug uptake in Saccharomyces cerevisiae ADMDR1 at 50 uM pretreated for 10 mins measured after 60 mins by fluorescamine staining in presence of fluconazole; conditions: in vivo, 1 h
[22] = system: Saccharomyces cerevisiae; test: Prodrug stability in wild type Saccharomyces cerevisiae ATCC 9763 assessed as compound cleavage rate measured per mg of protein; format: ADME, organism-based; conditions: in vivo
[23] = system: Saccharomyces cerevisiae; test: Prodrug stability in Saccharomyces cerevisiae AD12345678 assessed as compound cleavage rate measured per mg of protein; format: ADME, organism-based; conditions: in vivo
[24] = system: Saccharomyces cerevisiae; test: Prodrug stability in Saccharomyces cerevisiae ADCDR1 expressing Candida albicans CDR1 efflux pump assessed as compound cleavage rate measured per mg of protein; format: ADME, organism-based; conditions: in vivo
[25] = system: Saccharomyces cerevisiae; test: Prodrug stability in Saccharomyces cerevisiae ADCDR2 expressing Candida albicans CDR2 efflux pump assessed as compound cleavage rate measured per mg of protein; format: ADME, organism-based; conditions: in vivo
[26] = system: Saccharomyces cerevisiae; test: Prodrug stability in Saccharomyces cerevisiae ADMDR1 expressing Candida albicans MDR1 efflux pump assessed as compound cleavage rate measured per mg of protein; format: ADME, organism-based; conditions: in vivo

Row | Structure (SMILES) | MIC [1] [µg/mL] | MIC [2] [µg/mL] | MIC [3] [µg/mL] | MIC [4] [µg/mL] | MIC [5] [µg/mL] | MIC [6] [µg/mL] | MIC [7] [µg/mL] | MIC [8] [µg/mL] | MIC [9] [µg/mL] | Drug uptake [11] [nmol/min/mg] | Drug uptake [12] [nmol/min/mg] | Drug uptake [13] [nmol/min/mg] | Drug uptake [14] [nmol/min/mg] | Drug uptake [15] [nmol/min/mg] | Drug uptake [16] [nmol/min/mg] | Drug uptake [17] [nmol/min/mg] | Stability [18] [nmol/min] | Stability [19] [nmol/min] | Stability [20] [nmol/min] | Drug uptake [21] [nmol/min/mg] | also measured
1 | C[C@@H]([C@H](N)C(=O)N[C@H](C(=O)O)[C@H]1O[C@@H](n2ccc(=O)[nH]c2=O)[C@H](O)[C@@H]1O)[C@H](O)c1ccc(O)cn1 [NIKKOMYCIN] | 128 (≈ 258 µM) | 128 (≈ 258 µM) | 16 (≈ 32.3 µM) | 16 (≈ 32.3 µM) | 128 (≈ 258 µM) | 32 (≈ 64.6 µM) | 16 (≈ 32.3 µM) | 4 (≈ 8.07 µM) | 8 (≈ 16.1 µM) | 0.33 | 0.32 | 1.08 | 0.98 | 0.97 | 0.88 | 0.32 | 0.3 | 0.3 | 0.3 | 0.34 | MIC [10]: 8 µg/mL (≈ 16.1 µM)
2 | CC(C)C[C@H](NC(=O)[C@@H](N)COCCN)C(=O)NCC(=O)O | – | – | – | – | – | – | – | – | – | 0.69 | 0.7 | 1.42 | 1.32 | 1.31 | 1.26 | 0.87 | 20 | 20 | 20 | 0.85 | Stability [22]: 14 nmol/min; Stability [23]: 14 nmol/min; Stability [24]: 14 nmol/min; Stability [25]: 14 nmol/min; Stability [26]: 14 nmol/min
3 | CC(C)C[C@H](N)C(=O)N[C@@H](Cc1cccc(F)c1)C(=O)O (H-Leu-[Phe(3-F)]-OH) | 256 (≈ 864 µM) | 256 (≈ 864 µM) | 8 (≈ 27 µM) | 4 (≈ 13.5 µM) | 256 (≈ 864 µM) | 64 (≈ 216 µM) | 128 (≈ 432 µM) | 8 (≈ 27 µM) | 64 (≈ 216 µM) | 0.79 | 0.79 | 1.95 | 1.82 | 2.37 | 2.23 | 0.84 | 20 | 20 | 20 | 0.87 | MIC [10]: 64 µg/mL (≈ 216 µM); Stability [22]: 14 nmol/min; Stability [23]: 14 nmol/min; Stability [24]: 14 nmol/min; Stability [25]: 14 nmol/min; Stability [26]: 14 nmol/min
